Data: ChEMBL document CHEMBL4177680, “Discovery of a Potent, Selective T-type Calcium Channel Blocker as a Drug Candidate for the Treatment of Generalized Epilepsies” (J Med Chem, 2017)
Blank lines part the entries; values can stand above or below the molecule they belong to.

Columns and labels:
[1] = Intrinsic clearance in human liver microsomes assessed per mg of protein at 1 uM after 15 mins in presence of NADPH regenerating system by LC-MS/MS method; type: ADME, microsome; settings: read-out: CLH
[2] = Intrinsic clearance in Wistar rat liver microsomes assessed per mg of protein at 1 uM after 15 mins in presence of NADPH regenerating system by LC-MS/MS method; type: ADME, microsome; settings: read-out: CLH
[3] = Clearance in Wistar rat at 1 mg/kg, iv administered via 5 mins infusion by LC-MS/MS method; type: ADME, organism-based; settings: in vivo
Salmonella typhimurium [4] = test: Mutagenicity in Salmonella typhimurium TA98 assessed as increase in number of revertants in presence of rat liver S9 fraction by Ames test relative to control; type: toxicity, organism-based; settings: salmonella enterica subsp. enterica serovar typhimurium
Salmonella typhimurium [5] = test: Mutagenicity in Salmonella typhimurium TA100 assessed as increase in number of revertants in presence of rat liver S9 fraction by Ames test relative to control; type: toxicity, organism-based; settings: salmonella enterica subsp. enterica serovar typhimurium
[6] = Total drug level in Wistar rat brain at 10 mg/kg administered via oral gavage measured after 1 hr by LC-MS/MS method; type: ADME, organism-based; settings: read-out: Drug uptake
[7] = Drug level in Wistar rat cerebrospinal fluid at 10 mg/kg administered via oral gavage measured after 1 hr by LC-MS/MS method; type: ADME, organism-based; settings: read-out: Drug uptake
Method in brief: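 Wistar rats given 10 mg/kg po and killed at 1 h. Brain, plasma and CSF concentrations measured; free brain and plasma levels reported from unbound fractions. Mean ± SD, n = 3.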

[8] = Chemical stability of the compound in amorphous form at room temperature; type: physicochemical
[9] = Covalent protein binding in human liver microsomes at 10 uM after 1 hr in presence of NADPH regenerating system by liquid scintillation counting method; type: ADME, microsome
[10] = Free drug level in Wistar rat brain at 10 mg/kg administered via oral gavage measured after 1 hr by rapid equilibrium dialysis method; type: ADME, organism-based; settings: in vivo
[11] = Half life in Wistar rat at 1 mg/kg, iv administered via 5 mins infusion by LC-MS/MS method; type: ADME, organism-based; settings: in vivo
[12] = Cmax in Wistar rat plasma at 10 mg/kg administered via oral gavage by LC-MS/MS method; type: ADME, organism-based; parameters: dose 10 mg/kg, route oral
[13] = Oral bioavailability in Wistar rat at 10 mg/kg administered via gavage by LC-MS/MS method; type: ADME, organism-based; settings: in vivo
[14] = Fraction unbound in audiogenic seizure-sensitive juvenile DBA/2J mouse brain at 100 mg/kg administered via oral gavage measured at 3 hrs; type: ADME, organism-based; settings: in vivo
Rattus norvegicus [15] = test: Unbound Cmax in normotensive Wistar rat at 30 mg/kg, po; type: ADME, organism-based; settings: in vivo
Rattus norvegicus [16] = test: Unbound Cmax in spontaneously hypertensive Wistar-Kyoto rat at 30 mg/kg, po; type: ADME, organism-based; settings: in vivo
Cavia porcellus = test: Unbound Cmax in Dunkin-Hartley guinea pig at 30 mg/kg, po; type: ADME, organism-based; settings: in vivo
Canis familiaris = test: Unbound Cmax in Beagle dog at 10 mg/kg, po; type: ADME, organism-based, Canis lupus familiaris; settings: in vivo
Cynomolgus monkey = test: Unbound Cmax in cynomolgus monkey at 1000 mg/kg, po; type: ADME, organism-based, Macaca fascicularis; settings: in vivo
[17] = Intrinsic clearance in monkey liver microsomes assessed per mg of protein at 1 uM after 15 mins in presence of NADPH regenerating system by LC-MS/MS method; type: ADME, Macaca mulatta, microsome; settings: rhesus monkey, read-out: CLH
[18] = Clearance in NMRI mouse at 1 mg/kg, iv as slow bolus dose by LC-MS/MS method; type: ADME, organism-based; settings: in vivo
[19] = Clearance in Beagle dog at 1 mg/kg, iv administered via 15 mins infusion by LC-MS/MS method; type: ADME, organism-based, Canis lupus familiaris; settings: in vivo
[20] = Clearance in cynomolgus monkey at 1 mg/kg, iv administered via 15 mins infusion by LC-MS/MS method; type: ADME, organism-based, Macaca fascicularis; settings: in vivo
[21] = Drug level in rat plasma treated with N-(1-(3,4-Difluorobenzyl)-1H-pyrazol-3-yl)-2-(1H-indol-5-yl)acetamide at 10 uM by LC-MS/MS method; type: ADME, cell-free
[22] = Drug level in human plasma treated with N-(1-(3,4-Difluorobenzyl)-1H-pyrazol-3-yl)-2-(1H-indol-5-yl)acetamide at 10 uM by LC-MS/MS method; type: ADME, cell-free
[23] = Drug metabolism in human plasma at 10 uM after 6 hrs by LC-MS/MS method; type: ADME, cell-free; settings: read-out: Drug metabolism
MDR1 [24] = test: Apparent permeability across apical to basolateral side in MDCK cells expressing MDR1 at 1 uM measured every 30 mins for 2 hrs; type: ADME, cell-based, Canis lupus familiaris; settings: dog
MDR1 [25] = test: Apparent permeability across basolateral to apical side in MDCK cells expressing MDR1 at 1 uM measured every 30 mins for 2 hrs; type: ADME, cell-based, Canis lupus familiaris; settings: dog
[26] = Half life in human plasma at 10 uM by LC-MS/MS method; type: ADME, cell-free
[27] = Half life in rat plasma at 10 uM by LC-MS/MS method; type: ADME, cell-free
[28] = Drug metabolism in human plasma assessed as 3-amino-1-(3,4-difluorobenzyl)pyrazole formation at 10 uM by LC-MS/MS method; type: ADME, cell-free
[29] = Drug metabolism in rat plasma assessed as 3-amino-1-(3,4-difluorobenzyl)pyrazole formation at 10 uM by LC-MS/MS method; type: ADME, cell-free
[30] = Fraction unbound in Wistar rat plasma at 10 mg/kg administered via oral gavage measured after 1 hr by rapid equilibrium dialysis method; type: ADME, organism-based; settings: in vivo

microsomal CLint at […], 1 µM [1]: 43 µL/min/mg
microsomal CLint at […], 1 µM [2]: > 500 µL/min/mg
clearance [3]: > 100 mL/min/kg
Structure (SMILES): CC(C)c1ccc(CC(=O)Nc2ccn(CC3CCC(F)(F)CO3)n2)cc1 (stereo in doubt; 15a)

Structure (SMILES): Nc1ccn(CC2CCC(F)(F)CO2)n1 (stereo in doubt; 14a)
fold change (FC) (Salmonella typhimurium [4]): 1.4
fold change (FC) (Salmonella typhimurium [5]): 1.3

concentration at 1 h [6]: 4110 nM
concentration at 1 h [7]: 50 nM
Stability [8]: Unstable
Structure (SMILES): O=C(Cc1ccc2cc[nH]c2c1)Nc1ccn(Cc2ccc(F)c(F)c2)n1

PB [9]: 72 pmol/mg/h
Structure (SMILES): [3H]c1cc(NC(=O)Cc2ccc(C3(C(F)(F)F)CC3)cc2)nn1Cc1ccc(C#N)cn1

microsomal CLint at […], 1 µM [1]: 24 µL/min/mg
microsomal CLint at […], 1 µM [2]: 59 µL/min/mg
Drug uptake(free) [10]: 29 nM
clearance [3]: 24 mL/min/kg
half-life [11]: 2.5 h
Cmax [12]: 1900 nM
bioavailability [13]: 75%
fCmax (Rattus norvegicus [15]): 190 nM
fCmax (Rattus norvegicus [16]): 90 nM
fCmax (Cavia porcellus): 140 nM
fCmax (Canis familiaris): 140 nM
fCmax (Cynomolgus monkey): 160 nM
microsomal CLint at […], 1 µM [17]: 9 µL/min/mg
clearance [18]: 13 mL/min/kg
clearance at […] [19]: 0.9 mL/min/kg
clearance at […] [20]: 5.5 mL/min/kg
Structure (SMILES): N#Cc1ccc(Cn2ccc(NC(=O)Cc3ccc(C4(C(F)(F)F)CC4)cc3)n2)nc1 [APINOCALTAMIDE]
Drug uptake(free) [14]: 244 nM

Structure (SMILES): Cc1ccc(Cn2ccc(N)n2)cc1
fold change (FC) (Salmonella typhimurium [4]): 15.1
fold change (FC) (Salmonella typhimurium [5]): 19.8

Structure (SMILES): N#Cc1ccc(Cn2ccc(N)n2)cc1
fold change (FC) (Salmonella typhimurium [4]): 1.5
fold change (FC) (Salmonella typhimurium [5]): 1.1

concentration at 1 h [6]: 2990 nM
Drug uptake(free) [10]: 63 nM
concentration at 1 h [7]: 135 nM
Structure (SMILES): O=C(Cc1ccc(C2(F)COC2)cc1)Nc1ccn(Cc2ccc(F)c(F)c2)n1

Structure (SMILES): N#Cc1ccc(Cn2ccc(N)n2)nc1
fold change (FC) (Salmonella typhimurium [4]): 1
fold change (FC) (Salmonella typhimurium [5]): 1.3

Drug uptake(free) [10]: 63 nM
Structure (SMILES): Cn1ncc2cc(CC(=O)Nc3cnn(Cc4ccc(F)c(F)c4)n3)ccc21

Structure (SMILES): Nc1ncn(Cc2ccc(F)c(F)c2)n1
fold change (FC) (Salmonella typhimurium [4]): 1.1
fold change (FC) (Salmonella typhimurium [5]): 1.1

Structure (SMILES): N#Cc1ccc(Cn2ccc(N)n2)cc1F
fold change (FC) (Salmonella typhimurium [4]): 1.2
fold change (FC) (Salmonella typhimurium [5]): 2.2

Structure (SMILES): N#Cc1nc(Cn2ccc(N)n2)ccc1F
fold change (FC) (Salmonella typhimurium [4]): 1.2
fold change (FC) (Salmonella typhimurium [5]): 1.4

Structure (SMILES): N#Cc1cn(Cc2ccc(F)c(F)c2)nc1N
fold change (FC) (Salmonella typhimurium [4]): 1.1
fold change (FC) (Salmonella typhimurium [5]): 1.1

Drug uptake(free) [10]: 2.4 nM
Structure (SMILES): CC(C)(C)c1ccc(CC(=O)Nc2ncn(Cc3ccc(F)c(F)c3)n2)cc1

Drug metabolism [21]: Metabolite_Detected
Drug metabolism [22]: Metabolite_Detected
Structure (SMILES): Nc1ccn(Cc2ccc(F)c(F)c2)n1
fold change (FC) (Salmonella typhimurium [4]): 2.7
fold change (FC) (Salmonella typhimurium [5]): 1.2

Structure (SMILES): N#Cc1cc(Cn2ccc(N)n2)ccc1F
fold change (FC) (Salmonella typhimurium [4]): 1.5
fold change (FC) (Salmonella typhimurium [5]): 1.5

Structure (SMILES): COc1ccc(Cn2ccc(N)n2)cc1
fold change (FC) (Salmonella typhimurium [4]): 8
fold change (FC) (Salmonella typhimurium [5]): 20.8

Structure (SMILES): Nc1cnn(Cc2ccc(F)c(F)c2)n1
fold change (FC) (Salmonella typhimurium [4]): 1.3
fold change (FC) (Salmonella typhimurium [5]): 3.3

metabolised at 6 h, 10 µM [23]: 4%
Structure (SMILES): CC(C)c1ccc(CC(=O)Nc2ccn(Cc3ccccc3)n2)cc1

Structure (SMILES): Nc1ccn(Cc2ccc(F)cc2)n1
fold change (FC) (Salmonella typhimurium [4]): 4.1
fold change (FC) (Salmonella typhimurium [5]): 10.2

metabolised at 6 h, 10 µM [23]: 7%
Structure (SMILES): CC(C(=O)Nc1ccn(Cc2ccc(F)cc2)n1)c1ccc(N(C)C)cc1 (racemic)

Structure (SMILES): Nc1ccn(Cc2ccccc2)n1
fold change (FC) (Salmonella typhimurium [4]): 15.3
fold change (FC) (Salmonella typhimurium [5]): 30.3

Papp A→B at 2 h, 1 µM (MDR1 [24]): 11 ×10⁻⁶ cm/s
Papp B→A at 2 h, 1 µM (MDR1 [25]): 59 ×10⁻⁶ cm/s
Structure (SMILES): Cn1c(=O)oc2cc(CC(=O)Nc3ccn(Cc4ccc(F)c(F)c4)n3)ccc21

metabolised at 6 h, 10 µM [23]: < 1%
Structure (SMILES): COc1ccc(C2(C(=O)Nc3ccn(Cc4ccccc4)n3)CC2)cc1

Structure (SMILES): Nc1ccn(CC2CCC(F)(F)CO2)n1 (stereo in doubt; 14b)
fold change (FC) (Salmonella typhimurium [4]): 1.1
fold change (FC) (Salmonella typhimurium [5]): 2.5

concentration at 1 h [6]: 4680 nM
Drug uptake(free) [10]: 52 nM
concentration at 1 h [7]: 164 nM
Stability [8]: Unstable
half-life at 10 µM [26]: 2 h
half-life at 10 µM [27]: 5 h
Drug metabolism [28]: Metabolite_Detected
Drug metabolism [29]: Metabolite_Detected
Structure (SMILES): O=C(Cc1ccc2[nH]ccc2c1)Nc1ccn(Cc2ccc(F)c(F)c2)n1

Drug uptake(free) [10]: 51 nM
concentration at 1 h [7]: 92 nM
Cp(f) [30]: 72 nM
Structure (SMILES): Cn1ncc2cc(CC(=O)Nc3ccn(Cc4ccc(F)c(F)c4)n3)ccc21

Drug uptake(free) [10]: 4.8 nM
Structure (SMILES): CCc1cc(CC(=O)Nc2ccn(Cc3ccc(C#N)cn3)n2)ccc1OCC(F)(F)F

microsomal CLint at […], 1 µM [1]: 6 µL/min/mg
Drug uptake(free) [10]: 6.1 nM
Structure (SMILES): CC(C)(C)c1ccc(CC(=O)Nc2ccn(Cc3ccc(C#N)cn3)n2)cc1

Structure (SMILES): Nc1nc(Cc2ccc(F)c(F)c2)cs1
fold change (FC) (Salmonella typhimurium [4]): 2.7
fold change (FC) (Salmonella typhimurium [5]): 1.1
